The results in this text go back to the RNAGym collection of RNA variant scans (doi:10.1126/science.aae0568).

Fewer inactive variants are shown than the library holds.

B1: tRNA (parent)
chain: GUUCCGUUGGCGUAAUGGUAACGCGUCUCCCUCCUAAGGAGAAGACUGCGGGUUCGAGUCCCGUACGGAACG

The series covers variants of B1. The experiment in a line: yeast fitness relative to wild type (ratio to wild type); higher = fitter; tRNA-Arg(CCU), competitive growth, 37 C, YPD. A digest of the protocol:
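Amplicons of the tRNA-Arg(CCU) gene were sequenced, 100-nucleotide paired-end, from the start population and from each end population of a pooled yeast competition. The competition, in six parallel replicates, lasted 24 hours in YPD at 37°C. Fitness relative to wild type was calculated from changes in genotype frequencies. Genotypes had to have ≥ 100 starting reads, and estimates < 0.5 were set to 0.5.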
Regarding GUUCCGUUGGCGUACUGGUAGCGCGUGUCCCUCCUAAGGAGAAGACUGCGGGUUCGAGUCCCGUACGGAACG, the yeast fitness is at most 0.5.
Consider GUUCCGUUGGCGUACUGGUAUCGCGUCUCCCUCAUAAGGAGAAGACUGCGGGUUCGAGUCCCGUACGGAACG, for which the yeast fitness was at most 0.5.
Next, GUUCCGUUGGCGUACUGGUAGCGCGUGUCCCUCCUAAGGAGAAGACUGCGGGUUCGAGUCCCGUACGGUACG: at most 0.5; GUUCCGUUGGCGUACUGGUAACGCGUCUCCCUCCUACGGACAAGACUGCGGGUUCGAGUCCCGUAAGGAACG: 0.589; GUUCCGUUGGCGUACUGGUGACACGUCUCCCUCCUAAGGAGAAGAAUGGAGGUUCGAGUCCCGUUCGGAUCG: at most 0.5.
With GUUCCGUUGGCGUACUGGUAACGCGUCUCCCUCCUACGGAGUAGACUGCGGGUUCGAGUCCCGUACGGAACG, the yeast fitness is at most 0.5.
In the case of GUUCCGUUGGCGUACUGGUACCGCGUCUCCCUCCUAAGGCGAAGACUGCGGGUUCGAGGGCCGUACGGAACG, the yeast fitness is at most 0.5.
As for GUUCCGUUGGCGUACUGGUAUCGCGUCUCCCUCCUAAGGAGAAGACUGCGGGUUCGAGUCCCGUACGGUACG, the yeast fitness is at most 0.5.
With GUUCCGUUGGCGUACUGGUAGUGCGUCUCCCUCCUAAGGAGAAGACUGUGGGUUCGAGUCCCGUACGGAACG, the yeast fitness is at most 0.5.
For GUUCCGUUGGCGUACUGGUAACGCGUCUCCCUCCUCACGAGAAGACUGCGGGUUUGAGUCCCGUAUGGAACG, the yeast fitness was at most 0.5.
Take GUUCCGUUGGCGUACUGGUUACGCGUCUCCCUCCUAAGGAGAAGACUGCGGGUUCGAGUCCCGUACGGAACG: the yeast fitness is 0.63.
Consider GUUCCGUUGGCGUACUGGUGACACGUCUCCCUCCUAAGGAGAAGAAUGGGGGUUCGAGUCCCGUUCGGAUCG, for which the yeast fitness is at most 0.5.
For the variant GUUCCGUUGGCGUACUGGUAUCGCGUCUCCCUCCUAAGGAGAAGACUGCGGGUUCGAGUCCCGUACGGAGCG, the yeast fitness is at most 0.5.
Next, GUUCCGUUGGCGUACUGGUAGUGCGUCUCCCUCCUAAGGAGAAGACUGCGGGUUCGUGUCCCGUACGGAACG: at most 0.5; GUUCCGUUGGCGUACUGGUUACGCGUCUCCGUCCUAAGGAGAAGACUCCGGGUUCGAGUCCCGUUCGGAACG: at most 0.5.
Consider GUUCCGUUGGCGUACUGGUACCGCGUCUCCCUCCUUAGGAGAAGACCGCGGGUUCGAGUCCCAUACGAAACG, for which the yeast fitness is at most 0.5.
In the case of GUUCCGUUGGCGUACUGGUUACGCGUCUCCGUCCUAAGGAGAAGACUGCGGGUUCGAGUCCCGUACGGAACG, the yeast fitness was found to be 0.562.
For GUUCCGUUGGCGUACUGGUAACGCGUCUCCCUCCUUAGGAGAAGACUGCGGGUUCGAGUCCCGAACGGAACG, the yeast fitness is at most 0.5.
On to GUUCCGUUGGCGUACUGGUAUCGAGUCUCCCUACUAAGGAGAAGACUGCGGGUUCGAGUCCCGUAAGGAACG, for which the yeast fitness is at most 0.5.
GUUCCGUUGGCGUACUGGUACCGCGUCUCCCUCCUUAGGAGAAGACCGCGGGUUCGAGUCCCAUACGGAACG: the yeast fitness was found to be 0.578.
GUUCCGUUGGCGUACUGGUAACGCGUCUCCCUCCUACGGAGAAGACUGCGGGUUCGAGUUCCGUACAGAACG: the yeast fitness was at most 0.5.
With GUUCCGUUGGCGUACUGGUUACGCGUCUCAGUCCUAAGGAGAAGACUGCGGGUUCGAGUCCCGUACGGAACG, the yeast fitness was at most 0.5.
For GUUCCGUUGGCGUACUGGUAUCGCGUCUCCCUCCUAAGGAGAAGACUGCGGGUUCGAGUCCCGUACGGAACG, the yeast fitness amounted to 0.546.
Consider GUUCCGUUGGCGUACUGGUAACGCGUCUCCCUCCUGAGGAGAAGACUGUGGGUUCGAGUCCCGUACGGAACG, for which the yeast fitness came out at 0.533.
On to GUUCCGUUGGCGUACUGGUAACGCGUCUCCCUCCUUAGGAGAAGACUGCGGGUUCGUGUCCCGUACAGAACG, for which the yeast fitness is at most 0.5.
Consider GUUCCGUUGGCGUACUGGUAACGCGUCUCCCUCCUCAGCAGAAGACUGCGGGUUCGAGUCCCGUACGGAACG, for which the yeast fitness is at most 0.5.
On to GUUCCGUUGGCGUACUGGUAACGCGUCUCCCUCCUUAGGAGAAGACUGCGGGUUCGAAUCCCGUACAGAACG, for which the yeast fitness was at most 0.5.
In the case of GUUCCGUUGGCGUACUGGUGACGCGUCUCCCUCCUAAGGAGAAGACUGCGAGUUCGAGUCCCGUACGGAACG, the yeast fitness is at most 0.5.
Next, GUUCCGUUGGCGUACUGGUAACGCGUCUCCCUCCUACGGAGAAGACUGCGGGUUCGAGUCCCGUACGGAACG: 0.639; GUUCCGUUGGCGUACUGGUAACGCGUCUCCCUCCUAGGGAGAAGACUGCGGGUUCGAGUCCCGUACGGAACG: 0.614.
Consider GUUCCGUUGGCGUACUGGUAUCGCGUCUCCCUCCUCAGGAGAAGACUGUGGGUUCGAGUCCCGUACGGUACG, for which the yeast fitness is at most 0.5.
Next, GUUCCGUUGGCGUACUGGUAGCACGUUUCCCUCCUAAGGAGAAGACUGCGGGUUCGAGUCCCGUACGGAACG: at most 0.5.
Next, GUUCCGUUGGCGUACUGGUAGCGCGUCUCCCUCCUGAGGAGAAGACUGUGGGUUCGAGUCCCGUACUGAACG: at most 0.5; GUUCCGUUGGCGUACUGGUACCGCGUCUCCCUCCUAAGGAGAAGUCUGCGGGUUCGAGUCUCGUAUGGAACG: at most 0.5.
On to GUUCCGUUGGCGUACUGGUAUCGAGUCUCCCUACUAAGGAGAAGACUGCGGGUUCGAGUCUCGUACGGAACG, for which the yeast fitness was at most 0.5.
With GUUCCGUUGGCGUACUGGUGACGCCUCUUCCUCCCAAGGAGAUGACUGCGGGUUCGAGUCCCGUACGGAACG, the yeast fitness was at most 0.5.
The figure for GUUCCGUUGGCGUACUGGUAUCGUGUCUCCCUCCUAAGGAGAAGACUGCGGGUUCGGGUCCCGUACUGAACG is 0.542.
Take GUUCCGUUGGCGUACUGGUACCGCGUCUCCCUCCUAACGAGAAGACUGCGGGUUCGAGUCCCCUACGGAUCG: the yeast fitness worked out at 0.513.
